Assay results collected from several papers.
Compare with care: the assays were run in different laboratories.
Target: TRAF2 and NCK-interacting protein kinase (TNIK, Homo sapiens, UniProt Q9UKE5)

| SMILES | test | conditions | measurement | result |
| --- | --- | --- | --- | --- |
| Cn1nc(C(=O)NCc2ccc(C(=O)O)cc2)cc1-c1ccc2[nH]ccc2c1 | cell-free assay, competition with immobilised ligand | 0.1 µM | remaining binding | 97% |
| CC1(C)NC(=O)c2[nH]c3c(Cl)c(Cl)ccc3c2C1C#N (stereo not drawn) | thermal stability, DSF | 10 µM | ΔTm | 0 °C |
| CCCCNc1ncc2c(-c3ccc(F)cc3)nn(C[C@H]3CC[C@H](N)CC3)c2n1 | target engagement in cells, inhibitor, chemoproteomics | 20 mM | inhibition | 62.6% |
| CC(C)(O)[C@H]1CC[C@H](Nc2ccc3ncc(-c4cccc(C(F)(F)F)c4)n3n2)CC1 | enzyme activity, inhibitor | 1 µM | remaining activity | 96.9% |
| CO[C@@H](C)c1c(Nc2ccc([C@@H](N(C)C(=O)C3CCS(=O)(=O)CC3)C(F)(F)F)cc2)cnc2cc(Cl)nn12 | cell-free assay, competition with immobilised ligand | 1 µM | remaining binding | 100% |
| CN1CC(Oc2cnc(C#N)cc2-c2ccn3nc(NC(=O)C4CC4)cc3c2)C1 | enzyme activity, inhibitor | 1 µM | inhibition | 29% |
| CN1CCN(c2cnc3c(C4CCN(C(=O)c5ccc(OC(F)(F)F)cc5N)CC4)ncnc3c2)CC1 | cell-free assay, competition with immobilised ligand | 1 µM | remaining binding | 100% |
| CCC1(CC)NC(=O)c2c(c3ccc(Cl)c(Cl)c3n2C)C1C#N (stereo not drawn) | thermal stability, DSF | 10 µM | ΔTm | 0.3 °C |
| CCCCN(CCCC)C(=O)CN1C[C@@H](c2cc(OC)c3c(c2)OCO3)[C@H](C(=O)O)[C@H]1CC(C)(C)CCC | cell-free assay, competition with immobilised ligand | 1 µM | remaining binding | 86% |
| Cn1c2c(c3ccc(Cl)c(Cl)c31)C(C#N)C(C)(C)NC2=O (stereo not drawn) | thermal stability, DSF | 10 µM | ΔTm | -0.4 °C |
| O=C(O)[C@H]1[C@H](Cn2nnc3ccccc3c2=O)CC[C@@H]1C(=O)c1ccc(OCCC2CCOCC2)cc1 | cell-free assay, competition with immobilised ligand | 1 µM | remaining binding | 84% |
| N#CC1c2c([nH]c3c(Cl)c(Cl)ccc23)C(=O)NC12CCCCC2 (racemic) | thermal stability, DSF | 10 µM | ΔTm | 0 °C |
| O=C(CSc1nc2nccnc2c(=O)n1CCc1ccccc1)Nc1nccs1 | enzyme activity, inhibitor | 10 µM | inhibition | -4% |
| Cn1cc(Cl)c2c(Oc3c(F)cc(Nc4cc(Cl)nc(N)n4)cc3F)ccnc21 | cell-free assay, competition with immobilised ligand | 0.1 µM | remaining binding | 96% |
| O=C(Nc1cnn(-c2csc(C(=O)NC3COC3)c2)c1)Nc1ccccc1Cl | enzyme activity, inhibitor | 5 µM | remaining activity | 53.2% |
| Cn1cnc(Br)c1C1=CN(c2ncnc3[nH]cnc23)CCS1 | enzyme activity, inhibitor, radiometric | 2 µM | inhibition | 88.7% |
| c1ccc(CNc2nc(N3CCOc4ccccc43)nc3c2CCCC3)cc1 | target engagement in cells, inhibitor, chemoproteomics | 20 mM | inhibition | -8% |
| Cn1c2c(c3ccc(Cl)c(Cl)c31)C(C#N)C1(CCOCC1)NC2=O (stereo not drawn) | thermal stability, DSF | 10 µM | ΔTm | -0.1 °C |
| C=CC(=O)Nc1cc(Nc2nccc(Nc3cc(Cl)c(F)cc3C(C)(C)O)n2)c(OC)cc1N1CC[C@@H](N(C)C)C1 | enzyme activity, inhibitor | 1 µM | inhibition | 47% |
| Cn1c2c(c3ccc(Cl)c(Cl)c31)C(C#N)C1(CCNCC1)NC2=O (racemic) | thermal stability, DSF | 10 µM | ΔTm | -0.1 °C |
| Cc1sc(C(=O)NC2COC2)cc1-n1cc(NC(=O)Nc2c(F)cccc2Cl)cn1 | enzyme activity, inhibitor | 10 µM | remaining activity | 94.5% |
